Source: publication PMC9050490 (RSC Advances, 2020)

Columns and labels:
[1] = test system: Karpas299 cells; assay: MTT antiproliferative assay, Karpas299; assay type: cell-based
Outline: (§1)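 Cells were pre-incubated 24 h at 37 °C under 5% CO2, then exposed to a range of test compound concentrations dissolved in culture medium. MTT (5 mg mL−1 solution) was added for 4 h and formazan dissolved in DMSO. Absorbance was read at 630 nm. IC50 came from a non-linear curve fit, and growth inhibition was also reported.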

[2] = test system: HepG2 cells; assay: MTT antiproliferative assay, HepG2; assay type: cell-based, human
Outline: as §1

[3] = test system: A549 cells; assay: MTT antiproliferative assay, A549; assay type: cell-based; settings: Homo sapiens, A549, read-out: Antiproliferative activity IC50
Outline: as §1

[4] = test system: MCF-7 cells; assay: MTT antiproliferative assay, MCF-7; assay type: cell-based; settings: Homo sapiens, MCF7, read-out: Antiproliferative activity IC50
Outline: as §1

[5] = test system: PC-3 cells; assay: MTT antiproliferative assay, PC-3; assay type: cell-based; settings: Homo sapiens, PC-3, read-out: Antiproliferative activity IC50
Outline: as §1

Row | SMILES | IC50 ([1]; Homo sapiens, KARPAS-299, read-out: Antiproliferative activity IC50) [µM] | IC50 ([2]; Homo sapiens, HepG2, read-out: Antiproliferative activity IC50) [µM] | inhibition at 2 µg/mL ([2]; Homo sapiens, HepG2, read-out: growth inhibition, HepG2, 2 μg mL^−1, MTT) [%] | inhibition at 20 µg/mL ([2]; Homo sapiens, HepG2, read-out: growth inhibition, HepG2, 20 μg mL^−1, MTT) [%] | IC50 [3] [µM] | IC50 [4] [µM] | IC50 [5] [µM] | growth inhibition ([1]; Karpas299, 2 μg mL^−1, MTT) [%] | growth inhibition ([1]; Karpas299, 20 μg mL^−1, MTT) [%] | growth inhibition ([2]; HepG2, 2 μg mL^−1, MTT) [%] | growth inhibition ([2]; HepG2, 20 μg mL^−1, MTT) [%]
1 | C[C@@H](Oc1cc(-c2cnn(C3CCNCC3)c2)cnc1N)c1c(Cl)ccc(F)c1Cl [Crizotinib] | 2.82 | 10.6 | 27.1 | 97.8 | 1.49 | 4.09 | 7.33 | – | – | – | –
2 | CC1(C)[C@@H](O)CC[C@]2(C)[C@H]3C(=O)C=C4[C@@H]5C[C@@](C)(C(=O)N6CCN(C(=O)c7ccc(Cl)cc7)CC6)CC[C@]5(C)CC[C@@]4(C)[C@]3(C)CC[C@@H]12 [Compound 4i, 3β-Hydroxy-30-(4-(4-chlorobenzoyl)-1-piperazinyl)-olean-12-ene-11,30-dione] | – | – | – | – | – | – | – | 0.00 | 12.76 | 0.00 | 19.10
